Results from ChEMBL document CHEMBL1123901, “Inhibition of delayed hypersensitivity reactions by cinnamyl 1-thioglycosides” (J Med Chem, 1987).

Tests used:
Type in all cases: functional
Cavia porcellus [1] = organism: Cavia porcellus; test: Effect on guinea pig T cell proliferation was tested by measuring the incorporation of [3H]-thymidine uptake at the concentration of 100 uM
In short: (§1)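 Strain 2 female guinea pigs were immunized with 100 μg OVA in CFA split over the footpads. At day 14 they received mineral oil ip, and the exudate was collected 4 days later. T cells were enriched on nylon wool. 2×10^5 cells per well were cultured with 10% irradiated (2100 rads) exudate cells, OVA (10 μg/mL) and compound, for 72 h at 37 °C in 5% CO2. [3H]thymidine (1 μCi) was added 18-24 h before harvest. Triplicate wells; mean Δcpm ± SD.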

Cavia porcellus [2] = organism: Cavia porcellus; test: Effect on guinea pig T cell proliferation was tested by measuring the incorporation of [3H]thymidine uptake at the concentration of 10 uM; in short: as §1
Cavia porcellus [3] = organism: Cavia porcellus; test: Effect on guinea pig T cell proliferation was tested by measuring the incorporation of [3H]-thymidine uptake at the concentration of 0 uM; in short: as §1
Cavia porcellus [4] = organism: Cavia porcellus; test: Effect on guinea pig T cell proliferation was tested by measuring the incorporation of [3H]thymidine uptake at the concentration of 1000 uM; in short: as §1
Cavia porcellus [5] = organism: Cavia porcellus; test: Inhibitory activity against [3H]thymidine uptake by cinnamyl 1-thioglycosides in guinea pig T cell proliferation; in short: as §1
Cavia porcellus [6] = organism: Cavia porcellus; test: Effect on guinea pig T cell proliferation was tested by measuring the incorporation of [3H]thymidine uptake at the concentration of 500 uM; in short: as §1
Cavia porcellus [7] = organism: Cavia porcellus; test: Effect on guinea pig T cell proliferation was tested by measuring the incorporation of [3H]thymidine uptake at the concentration of 750 uM; in short: as §1
Cavia porcellus [8] = organism: Cavia porcellus; test: Effect on guinea pig T cell proliferation was tested by measuring the incorporation of [3H]thymidine uptake at the concentration of 250 uM; in short: as §1

Row | SMILES | Activity (Cavia porcellus [1]) | Activity (Cavia porcellus [2]) | Activity (Cavia porcellus [3]) | Activity (Cavia porcellus [4]) | IC50 (Cavia porcellus [5]; Cavia porcellus, T-cell, 72 h) | Activity (Cavia porcellus [6]) | Activity (Cavia porcellus [7]) | Activity (Cavia porcellus [8]) | IC50 (Cavia porcellus [5]; Cavia porcellus, T-cell) | IC50 (Cavia porcellus [5]; t-cell)
1 | COCC1OC(SC/C=C/c2ccccc2)C(O)C(O)C1O (stereo unspecified) | 36.2 Δcpm x10e-3 | 97 Δcpm x10e-3 | 88 Δcpm x10e-3 | 0 Δcpm x10e-3 | 41 µM | 0 Δcpm x10e-3 | 0 Δcpm x 10^-3 | 1.23 Δcpm x10e-3 |  | 
2 | CC(=O)NCC1OC(SC/C=C/c2ccccc2)C(O)C(O)C1O (stereo unspecified) | 66.6 Δcpm x10e-3 | 70.7 Δcpm x10e-3 | 79.8 Δcpm x10e-3 | 36 Δcpm x10e-3 |  | 39.3 Δcpm x10e-3 | 38.8 Δcpm x 10^-3 | 52.9 Δcpm x10e-3 |  | 
3 | OCC1OC(SCCCc2ccccc2)C(O)C(O)C1O (stereo unspecified) | 59 Δcpm x10e-3 | 70.3 Δcpm x10e-3 | 72.8 Δcpm x10e-3 | 0 Δcpm x10e-3 | 402 µM | 34.2 Δcpm x10e-3 | 18.5 Δcpm x 10^-3 | 39.7 Δcpm x10e-3 |  | 
4 | OCC1OC(OCC2OC(SCC=Cc3ccccc3)C(O)C(O)C2O)C(O)C(O)C1O (stereo unspecified) | 54.9 Δcpm x10e-3 | 64.2 Δcpm x10e-3 | 86.9 Δcpm x10e-3 | 3.85 Δcpm x10e-3 |  | 28.9 Δcpm x10e-3 | 13.04 µM | 34.1 Δcpm x10e-3 | 340 µM | 
5 | NCC1OC(SC/C=C/c2ccccc2)C(O)C(O)C1O (stereo unspecified) | 101 Δcpm x10e-3 | 120 Δcpm x10e-3 | 81 Δcpm x10e-3 | 0.01 Δcpm x10e-3 |  | 1.23 Δcpm x10e-3 | 0.02 Δcpm x 10^-3 | 71.1 Δcpm x10e-3 |  | 
6 | O=C(CCCCC1CCSS1)NCC1OC(SC/C=C/c2ccccc2)C(O)C(O)C1O (stereo unspecified) | 2.97 Δcpm x10e-3 | 75.2 Δcpm x10e-3 | 93.2 Δcpm x10e-3 | 0.08 Δcpm x10e-3 |  | 0 Δcpm x10e-3 | 0 Δcpm x 10^-3 | 0 Δcpm x10e-3 |  | 
7 | CCCC(=O)NCC1OC(SC/C=C/c2ccccc2)C(O)C(O)C1O (stereo unspecified) | 45 Δcpm x10e-3 | 68.4 Δcpm x10e-3 | 85.8 Δcpm x10e-3 | 0.07 Δcpm x10e-3 |  | 0 Δcpm x10e-3 | 0 Δcpm x 10^-3 | 1.73 Δcpm x10e-3 |  | 
8 | OCC1OC(SC/C=C/c2ccccc2)C(O)C(O)C1O (stereo in doubt; 3) | 66.7 Δcpm x10e-3 | 75.3 Δcpm x10e-3 | 80.3 Δcpm x10e-3 | 42 Δcpm x10e-3 | 871 µM | 62.7 Δcpm x10e-3 | 38.4 Δcpm x 10^-3 | 67.8 Δcpm x10e-3 |  | 
9 | CC1OC(SC/C=C/c2ccccc2)C(O)C(O)C1O (stereo in doubt; 5) | 130 Δcpm x10e-3 | 144 Δcpm x10e-3 | 147 Δcpm x10e-3 | 17.5 Δcpm x10e-3 |  | 66.6 Δcpm x10e-3 | 31.8 Δcpm x 10^-3 | 109 Δcpm x10e-3 |  | 525 µM
10 | CC1OC(SC/C=C/c2ccccc2)C(O)C(O)C1O (stereo in doubt; 6) | 101 Δcpm x10e-3 | 115 Δcpm x10e-3 | 93.5 Δcpm x10e-3 | 5.97 Δcpm x10e-3 |  | 36.4 Δcpm x10e-3 | 12.8 Δcpm x 10^-3 | 59.7 Δcpm x10e-3 |  | 750 µM
